Laboratory results taken from ChEMBL document CHEMBL4043244, “Diverse amide analogs of sulindac for cancer treatment and prevention” (Bioorg Med Chem Lett, 2017).

Legend:
Type in all cases: functional
HT-29 = experiment: Growth inhibition of human HT-29 cells after 72 hrs by CellTiter-Glo reagent based assay; conditions: HT-29, 72 h
Outline: (§1)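 Cancer cell lines (PC3 prostate, HT29 colorectal carcinoma, MDA-MB-231 breast) were screened by quantitative high-throughput screening in whole cells, and CC50 values were derived.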

PC-3 = experiment: Growth inhibition of human PC3 cells after 72 hrs by CellTiter-Glo reagent based assay; conditions: PC-3, 72 h; outline: as §1
MDA-MB-231 = experiment: Growth inhibition of human MDA-MB-231 cells after 72 hrs by CellTiter-Glo reagent based assay; conditions: MDA-MB-231, 72 h; outline: as §1

Compound	CC50 (HT-29) [µM]	CC50 (PC-3) [µM]	CC50 (MDA-MB-231) [µM]
CCN1CCC[C@H]1CNC(=O)CC1=C(C)/C(=C/c2ccc([S+](C)[O-])cc2)c2ccc(F)cc21 (some centres not stated)	19	> 50	> 50
CSc1ccc(/C=C2/C(C)=C(CC(=O)Nc3ccc(N(C)C)cc3)c3cc(F)ccc32)cc1	> 50	> 50	30.6
CSc1ccc(/C=C2/C(C)=C(CC(=O)N(C)CCN(C)S(=O)(=O)c3ccccc3)c3cc(F)ccc32)cc1	8.82	> 50	> 50
CSc1ccc(/C=C2/C(C)=C(CC(=O)N3CCN(C)CC3)c3cc(F)ccc32)cc1	4.29	13.4	11.5
CC1=C(CC(=O)N(C)CCN(C)S(=O)(=O)c2ccc3ccccc3c2)c2cc(F)ccc2/C1=C\c1ccc([S+](C)[O-])cc1 (configuration not stated)	6.35	7.52	32.1
CC1=C(CC(=O)NCCN(C)C)c2cc(F)ccc2/C1=C\c1ccc(S(C)(=O)=O)cc1	12.7	> 50	37.5
COc1cc(/C=C2/C(C)=C(CC(=O)NCCC(C)C)c3cc(F)ccc32)cc(OC)c1OC	5.24	8.2	8.73
CSc1ccc(/C=C2/C(C)=C(CC(=O)N3CCNCC3)c3cc(F)ccc32)cc1	2.47	6.5	3.69
CSc1ccc(/C=C2/C(C)=C(CC(=O)N(C)CCN(C)S(=O)(=O)c3ccc4ccccc4c3)c3cc(F)ccc32)cc1	35.3	> 50	> 50
CCS(=O)(=O)N(C)CCN(C)C(=O)CC1=C(C)/C(=C/c2ccc(SC)cc2)c2ccc(F)cc21	4.2	14.3	10.1
CCN(CC)CCNC(=O)CC1=C(C)/C(=C/c2cc(OC)c(OC)c(OC)c2)c2ccc(F)cc21	5.42	13.9	12.3
CCN(CC)CCNC(=O)CC1=C(C)/C(=C/c2ccc(SC)cc2)c2ccc(F)cc21	1.54	5.45	4.2
CSc1ccc(/C=C2/C(C)=C(CC(=O)NCCC3CCCN3C)c3cc(F)ccc32)cc1 (configuration not stated)	1.41	4.33	3.75
CSc1ccc(/C=C2/C(C)=C(CC(=O)NCCN3CCCC3)c3cc(F)ccc32)cc1	1.81	5.27	3.78
COc1cc(/C=C2/C(C)=C(CC(=O)NCCCN(C)C)c3cc(F)ccc32)cc(OC)c1OC	6.08	13	10.8
CC1=C(CC(=O)NCc2ccccc2)c2cc(F)ccc2/C1=C\c1nc2ccccc2s1	23.6	> 50	19.6
CCN1CCC[C@H]1CNC(=O)CC1=C(C)/C(=C/c2ccc(SC)cc2)c2ccc(F)cc21	1.16	4.64	3.72
CC1=C(CC(=O)NCCN2CCCC2)c2cc(F)ccc2/C1=C\c1ccncc1	2.68	10.2	7.19
CC1=C(CC(=O)N(C)CCN(C)C(=O)[C@@H](N)C(C)C)c2cc(F)ccc2/C1=C\c1ccc([S+](C)[O-])cc1 (some centres not stated)	30.2	> 50	> 50
CCN(CC)CCN(CC)C(=O)CC1=C(C)/C(=C/c2ccc([S+](C)[O-])cc2)c2ccc(F)cc21 (configuration not stated)	18.4	> 50	> 50

Compound	CC50 (HT-29) [µM]	CC50 (PC-3) [µM]	CC50 (MDA-MB-231) [µM]
COc1cc(/C=C2/C(C)=C(CC(=O)NCCN(C)C)c3cc(F)ccc32)cc(OC)c1OC	6.22	18.3	15.1
CC1=C(CC(=O)NCCC(C)C)c2cc(F)ccc2/C1=C\c1nc2ccccc2s1	> 50	> 50	24.2
COC(=O)[C@@H](C)NC(=O)CC1=C(C)/C(=C/c2ccc(SC)cc2)c2ccc(F)cc21	16.2	44.2	32
CC1=C(CC(=O)N(C)CCN(C)S(C)(=O)=O)c2cc(F)ccc2/C1=C\c1ccc([S+](C)[O-])cc1 (configuration not stated)	12.4	42.6	12.5
CSc1ccc(/C=C2/C(C)=C(CC(=O)NCCN3CCNCC3)c3cc(F)ccc32)cc1	2.98	6.66	7.66
CC1=C(CC(=O)NCc2ccco2)c2cc(F)ccc2/C1=C\c1ccc([S+](C)[O-])cc1 (configuration not stated)	1	> 50	2.73
CC1=C(CC(=O)N2CCC[C@H]2CN2CCCC2)c2cc(F)ccc2/C1=C\c1ccc([S+](C)[O-])cc1 (some centres not stated)	20.2	> 50	> 50
CSc1ccc(/C=C2/C(C)=C(CC(=O)N(C)CCCN(C)C)c3cc(F)ccc32)cc1	2.18	6.98	5.41
CNCCCN(C)C(=O)CC1=C(C)/C(=C/c2ccc([S+](C)[O-])cc2)c2ccc(F)cc21 (configuration not stated)	> 50	> 50	> 50
CCN(CC)CCN(C)C(=O)CC1=C(C)/C(=C/c2ccc(SC)cc2)c2ccc(F)cc21	1.49	5.65	3.77
CCNCCCN(CC)C(=O)CC1=C(C)/C(=C/c2ccc(SC)cc2)c2ccc(F)cc21	1.38	3.92	3.03
CSc1ccc(/C=C2/C(C)=C(CC(=O)NCc3cccs3)c3cc(F)ccc32)cc1	2.16	11	5.66
CCNCCN(CC)C(=O)CC1=C(C)/C(=C/c2ccc(SC)cc2)c2ccc(F)cc21	2.54	6.56	6.65
CSc1ccc(/C=C2/C(C)=C(CC(=O)N3CCC(N4CCCCC4)CC3)c3cc(F)ccc32)cc1	1.06	4.06	2.61
CC1=C(CC(=O)N2CCC[C@H]2CN2CCCC2)c2cc(F)ccc2/C1=C\c1nc2ccccc2s1	1.58	4.25	3.61
CSc1ccc(/C=C2/C(C)=C(CC(=O)NCc3ccccn3)c3cc(F)ccc32)cc1	10.3	13.6	13.7
CCN(CCN(C)C)C(=O)CC1=C(C)/C(=C/c2ccc([S+](C)[O-])cc2)c2ccc(F)cc21 (configuration not stated)	18.2	> 50	> 50
CSc1ccc(/C=C2/C(C)=C(CC(=O)NCCN3CCCCC3)c3cc(F)ccc32)cc1	1.65	5.36	5.42
CC1=C(CC(=O)N(C)CCN(C)S(=O)(=O)c2cccc3c(N(C)C)cccc23)c2cc(F)ccc2/C1=C\c1ccc([S+](C)[O-])cc1 (configuration not stated)	10.6	9.2	> 50
CCN(CC)CCN(C)C(=O)CC1=C(C)/C(=C/c2ccc([S+](C)[O-])cc2)c2ccc(F)cc21 (configuration not stated)	24	> 50	> 50

Compound	CC50 (HT-29) [µM]	CC50 (PC-3) [µM]	CC50 (MDA-MB-231) [µM]
CC1=C(CC(=O)NCc2ccccc2)c2cc(F)ccc2/C1=C\c1ccncc1 [CP-461 FREE BASE]	2.14	5.71	3.68
CSc1ccc(/C=C2/C(C)=C(CC(=O)NCCCN(C)C)c3cc(F)ccc32)cc1	2.46	6.99	5.18
CCN(CC)CCNC(=O)CC1=C(C)/C(=C/c2nc3ccccc3s2)c2ccc(F)cc21	1.12	4.48	3.54
CC1=C(CC(=O)NCCC(C)C)c2cc(F)ccc2/C1=C\c1ccc([S+](C)[O-])cc1 (configuration not stated)	17.7	20.2	27.7
CC1=C(CC(=O)NCCN(C)C)c2cc(F)ccc2/C1=C\c1nc2ccccc2s1	1.57	4.88	3.63
CC1=C(CC(=O)NCCN(C)C)c2cc(F)ccc2/C1=C\c1ccncc1	6.89	28.9	18.1
CSc1ccc(/C=C2/C(C)=C(CC(=O)N(CCCNC(C)C)C(C)C)c3cc(F)ccc32)cc1	2.3	4.9	3.92
CSc1ccc(/C=C2/C(C)=C(CC(=O)N(C)CCN(C)S(=O)(=O)c3cccc4ccccc34)c3cc(F)ccc32)cc1	16.2	> 50	> 50
CC1=C(CC(=O)N(C)CCN(C)S(=O)(=O)c2cccc3ccccc23)c2cc(F)ccc2/C1=C\c1ccc([S+](C)[O-])cc1 (configuration not stated)	3.99	8.96	29.1
COc1cc(/C=C2/C(C)=C(CC(=O)N3CCC[C@H]3CN3CCCC3)c3cc(F)ccc32)cc(OC)c1OC	4.22	12.3	11.1
COC(=O)[C@H](Cc1cnc[nH]1)NC(=O)CC1=C(C)/C(=C/c2ccc(SC)cc2)c2ccc(F)cc21	23	> 50	> 50
CC1=C(CC(=O)N(C)CCCN(C)C)c2cc(F)ccc2/C1=C\c1ccc([S+](C)[O-])cc1 (configuration not stated)	38.9	> 50	> 50
CCS(=O)(=O)N(C)CCN(C)C(=O)CC1=C(C)/C(=C/c2ccc([S+](C)[O-])cc2)c2ccc(F)cc21 (configuration not stated)	42.6	> 50	> 50
COc1cc(/C=C2/C(C)=C(CC(=O)N(C)CCN(C)C)c3cc(F)ccc32)cc(OC)c1OC	4.68	11.4	10.8
CSc1ccc(/C=C2/C(C)=C(CC(=O)NCc3ccncc3)c3cc(F)ccc32)cc1	4.88	5.83	6.46
CSc1ccc(/C=C2/C(C)=C(CC(=O)NCc3ccc(N(C)C)cc3)c3cc(F)ccc32)cc1	> 50	> 50	> 50
CC1=C(CC(=O)NCCCN(C)C)c2cc(F)ccc2/C1=C\c1ccc([S+](C)[O-])cc1 (configuration not stated)	33.3	> 50	> 50
CC1=C(CC(=O)N(C)CCN(C)S(=O)(=O)c2ccccc2)c2cc(F)ccc2/C1=C\c1ccc([S+](C)[O-])cc1 (configuration not stated)	6.09	8.2	12.2
CSc1ccc(/C=C2/C(C)=C(CC(=O)NCc3ccccc3)c3cc(F)ccc32)cc1	1.52	16.4	3.61
